The values below come from article PMC5632222 (Journal of pharmaceutical and biomedical analysis, 2017).

A short description of data set [1]: Stability of VX-970 in stock solution. It counts as physicochemical.
The nature of data set [2]: Stability of VX-970 in human plasma. It counts as in vitro ADME. A digest of the protocol: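 Test compound was spiked into human plasma at QC levels of 5, 150 and 4000 ng/mL, in triplicate. Long-term stability: 8 months at -80 °C, read against freshly prepared standard curves. Freeze/thaw: 3 cycles, frozen at -80 °C and thawed on separate days, compared with fresh samples. Bench stability: 4 h at room temperature. Quantitation was by LC-MS/MS with deuterated internal standard.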

Data set [3] is classed as in vitro ADME. To be noted: bile spiked human plasma, room temperature 4 h. A digest of the protocol:
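Bile from treated animals, containing the direct glucuronide, was spiked into human plasma. Parent compound was quantitated by LC-MS/MS before and after 4 h at room temperature. Bile was also spiked into phosphate buffers at pH 5, 6, 7, 8 and 9 with the same 4 h room-temperature hold. The glucuronide was monitored via the 639.5>433.5 channel.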

In data set [4] the test system is pooled human liver microsomes. Briefly: Glucuronidation incubation in permeabilized human microsomes. It counts as in vitro ADME. A digest of the protocol: (§1)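 Pooled liver microsomes (human for line 1, female rat for line 2), permeabilized with 25 µg/mL alamethicin at 0.25 mg/mL protein in 0.1 M phosphate pH 7.4, 50 mM Tris-HCl, 10 mM MgCl₂. Test compound at 5,000 ng/mL; started with […]. Sampled at 0 and 60 min, quenched in acetonitrile, run in triplicate. LC-MS/MS read parent and the 639.5>433.5 glucuronide channel.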

Data set [5] relates to pooled female rat microsomes. The experiment in a line: Glucuronidation incubation in permeabilized rat microsomes. The format is in vitro ADME. A digest of the protocol:
as §1

The nature of data set [6]: Plasma pharmacokinetics in a patient after IV infusion of VX-970. It counts as in vivo, human. A digest of the protocol:
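One patient received a 1 h IV infusion at 60 mg/m², with blood sampled from 0 to 72 h. Plasma (50 µL) was spiked with deuterated internal standard, precipitated with acetonitrile, diluted with water and run by positive-ESI MRM LC-MS/MS. Calibration spanned 3–5000 ng/mL, and the glucuronide channel was also monitored. PK parameters were derived non-compartmentally.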

[7] abbreviates: one patient, 1 h IV infusion 60 mg/m^2, non-compartmental.

As for `CNCc1ccc(-c2cc(-c3nc(-c4ccc(S(=O)(=O)C(C)C)cc4)cnc3N)on2)cc1` [VX-970], the “Stability (%)” value in data set [1] (stock solution 8 months, −80 °C, 100,000 ng/mL) came out at 95.7%; in data set [1] (stock solution 6 h, ambient temp, 100,000 ng/mL) it was 96.7%; in data set [2] (plasma 3 freeze-thaw cycles, −80 °C, QCH 4000 ng/mL), 98.1%; in data set [2] (plasma 3 freeze-thaw cycles, −80 °C, QCL 5 ng/mL) it was 98.1%; in data set [2] (plasma 3 freeze-thaw cycles, −80 °C, QCM 150 ng/mL), 99.6%; in data set [2] (plasma 8 months, −80 °C, QCH 4000 ng/mL) it was 96.2%. The “Stability (%)” value turned out to be 92.2% in data set [2] (plasma 8 months, −80 °C, QCL 5 ng/mL); 100.1% in data set [2] (plasma 8 months, −80 °C, QCM 150 ng/mL); 100.2% in data set [2] (plasma 4 h, ambient temp., QCH 4000 ng/mL); 96.2% in data set [2] (plasma 4 h, ambient temp., QCL 5 ng/mL); 96.0% in data set [2] (plasma 4 h, ambient temp., QCM 150 ng/mL). The molecule also displayed a recovery at 8 months in data set [2] (human, plasma) of 92.2 to 100%. Besides, the “VX-970 concentrations in bile spiked plasma, % stable” value in data set [3] came to 96.5%. Besides, the “Drug remaining in the incubation mixture” value was 99.9% in data set [4] (human microsomes 0.25 mg/mL, 5,000 ng/mL VX-970, UDPGA, 60 min) and 87.5% in data set [5] (rat microsomes 0.25 mg/mL, 5,000 ng/mL VX-970, UDPGA, 60 min). Also, the Glucuronidation result in data set [4] (permeabilized human microsomes, 5,000 ng/mL VX-970, 60 min) is “no glucuronidation”. The “Metabolite in the 639.3>433.5 m/z glucuronide channel” value in data set [5] (rat microsome incubation of VX-970) is listed as “No metabolite was observed”. In addition, the area under the curve AUC(0-inf) in data set [6] (human, plasma, iv, 60 mg/m^2) was 2500 ng·h/mL. Further, the AUC(0-t) in data set [6] (human, plasma, iv, 60 mg/m^2) was found to be 2430 ng·h/mL. Also, in data set [6] (human, plasma, iv, 60 mg/m^2), the Cmax was 343 ng/mL. For the same molecule, the half-life in data set [6] (human, plasma, iv, 60 mg/m^2) is 14 h. In addition, the Cl in data set [6] (setting [7]) was determined as 24.0 L/h/m^2. In addition, the Vss in data set [6] (setting [7]) is reported as 386 L/m^2.

A word on the AUC(0-inf): it is total exposure, with the tail of the curve extrapolated. Read a low AUC(0-inf) as low exposure. By AUC(0-t) is commonly meant exposure summed from dosing to a finite time, without extrapolation to infinity. Read a low AUC(0-t) as low exposure. Usually Cmax stands for the peak of the concentration-time curve. In general, half-life refers to the time in which the quantity being followed falls by half.
